Test results: ChEMBL document CHEMBL2069194, “Synthesis of sulfur containing dihydro-pyrrolo derivatives and their biological evaluation as antioxidants” (Bioorg Med Chem, 2012)
Active and inactive are the calls of the source. The rule behind the calls is not given here.

Experiments:
[1] = system: Radical scavenging activity; experiment: Antioxidant activity assessed as reduction of DPPH radical generation at 50 uM incubated for 20 mins at room temperature; type: functional; design: scale not given: the % may be the effect or the level left
Summary of the method: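 DPPH radical interaction in ethanol, compound final 50 µM (equimolar with DPPH); ethanol as control. Absorbance at 517 nm read after 20 min at room temperature.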

[2] = system: Glycine max; experiment: Inhibition of soybean lipoxygenase using sodium linoleate substrate at 100 uM
Summary of the method: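 Soybean lipoxygenase (0.2 mL of 1/9 × 10^-4 w/v solution in saline) incubated at room temperature with compound in ethanol and sodium linoleate 100 µM. Conversion to 13-hydroperoxylinoleic acid recorded at 234 nm, compared against caffeic acid 600 µM as standard inhibitor.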

[3] = Antioxidant activity assessed as inhibition of linoleic acid peroxidation at 100 uM by AAPH assay by UV spectrometry; type: functional
Summary of the method: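 Linoleic acid dispersion (10 µL of 16 mM) in 0.05 M phosphate buffer pH 7.4 at 37 °C; oxidation started under air by adding 50 µL of 40 mM AAPH, with 10 µL aliquots of compound present. Conjugated diene hydroperoxide formation followed as rise in absorbance at 234 nm; blank run contained same DMSO level.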

## CC(Cc1ccc(O)c(O)c1)C(C)Cc1ccc(O)c(O)c1 (stereo not drawn)
[1]
  Activity: 81%
[2]
  inhibition: 64%

## Cc1c(C)c2c(c(C)c1O)CCC(C)(C(=O)O)O2 (stereo not drawn)
[3]
  inhibition: 63%

## CCCCSC1=N[C@@H](C(=O)OC)[C@@H]2C(=O)N(c3ccccc3)C(=O)[C@H]12 (relative stereo)
[1]
  Activity: 11%
[3]
  inhibition: 82%
[2]
  inhibition: 91%

## CCCCSC1=N[C@H](C(=O)OC)[C@@H]2C(=O)N(c3ccccc3)C(=O)[C@H]12 (relative stereo)
[1]
  Activity: 7%
[3]
  inhibition: 89%
[2]
  inhibition: 56%

## CCCSC1=N[C@@H](C(=O)OC)[C@@H]2C(=O)N(c3ccccc3)C(=O)[C@H]12 (relative stereo)
[1]
  Activity: 7%
[3]
  inhibition: 86%
[2]
  inhibition: 43%

## CCCSC1=N[C@H](C(=O)OC)[C@@H]2C(=O)N(c3ccccc3)C(=O)[C@H]12 (relative stereo)
[1]
  Activity: 9%
[3]
  inhibition: 86%
[2]
  inhibition: 39%

## CCSC1=N[C@@H](C(=O)OC)[C@@H]2C(=O)N(c3ccccc3)C(=O)[C@H]12 (relative stereo)
[1]
  Activity: 11%
[3]
  inhibition: 91%
[2]
  inhibition: 81%

## CCSC1=N[C@H](C(=O)OC)[C@@H]2C(=O)N(c3ccccc3)C(=O)[C@H]12 (relative stereo)
[1]
  Activity: inactive
[3]
  inhibition: 89%
[2]
  inhibition: 26%

## COC(=O)[C@@H]1N=C(SC(C)C)[C@H]2C(=O)N(c3ccccc3)C(=O)[C@H]21 (relative stereo)
[1]
  Activity: 12%
[3]
  inhibition: 89%
[2]
  inhibition: 49%

## COC(=O)[C@@H]1N=C(SC)[C@H]2C(=O)N(c3ccccc3)C(=O)[C@H]21 (relative stereo)
[1]
  Activity: 26%
[3]
  inhibition: 93%
[2]
  inhibition: 51%

## COC(=O)[C@@H]1N=C(SCc2ccccc2)[C@H]2C(=O)N(c3ccccc3)C(=O)[C@H]21 (relative stereo)
[1]
  Activity: 15%
[3]
  inhibition: 98%
[2]
  inhibition: 83%

## COC(=O)[C@H]1N=C(SC(C)C)[C@H]2C(=O)N(c3ccccc3)C(=O)[C@H]21 (relative stereo)
[1]
  Activity: 13%
[3]
  inhibition: 72%
[2]
  inhibition: 44%

## COC(=O)[C@H]1N=C(SC)[C@H]2C(=O)N(c3ccccc3)C(=O)[C@H]21 (relative stereo)
[1]
  Activity: 8%
[3]
  inhibition: 84%

## COC(=O)[C@H]1N=C(SCc2ccccc2)[C@H]2C(=O)N(c3ccccc3)C(=O)[C@H]21 (relative stereo)
[1]
  Activity: 11%
[3]
  inhibition: 76%
[2]
  inhibition: 73%
